From PubChem BioAssay
The list is not random: actives were taken first. Their share in the collection is about 4.6%.
OX1R antag-1: blocks the human orexin 1 receptor; 1.8% of 330,000 active; inhibition, % at 6.6 µM; AID 485270; OX1R-expressing cells, FRET antagonist read-out; in the data active means inhibition mostly above about 38%, no sharp cut-off; inactive means mostly below about 40%;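 further: 0% = agonist challenge alone and 100% = reference antagonist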
OX1R antag-2: blocks the human orexin 1 receptor; O43613; CHO/OX1R cells, Fluo-8 calcium fluorescence, orexin A; inhibition, % at 5 µM; 0.43% of 330,000 active;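 active means inhibition above its plate's threshold, mean inhibition of all tested compounds on the plate plus 3 SD, cut at about 37% in these data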;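 further: 0% = orexin A challenge wells and 100% = SB-334867-A antagonist wells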
TAAR1 agonist: agonists of human TAAR1. Q96RJ0. CHO RD-HGA16 TAAR1, Fluo-8 calcium fluorescence; vehicle wells 0%, saturating PEA agonist 100%. activation, % at 3 µM. 0.99% of 360,000 active;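 active means activation above the mean activation of all test compounds in the run plus 3 SD, cut at about 38% in these data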
Target sequence (Q96RJ0 whole entry, looked up): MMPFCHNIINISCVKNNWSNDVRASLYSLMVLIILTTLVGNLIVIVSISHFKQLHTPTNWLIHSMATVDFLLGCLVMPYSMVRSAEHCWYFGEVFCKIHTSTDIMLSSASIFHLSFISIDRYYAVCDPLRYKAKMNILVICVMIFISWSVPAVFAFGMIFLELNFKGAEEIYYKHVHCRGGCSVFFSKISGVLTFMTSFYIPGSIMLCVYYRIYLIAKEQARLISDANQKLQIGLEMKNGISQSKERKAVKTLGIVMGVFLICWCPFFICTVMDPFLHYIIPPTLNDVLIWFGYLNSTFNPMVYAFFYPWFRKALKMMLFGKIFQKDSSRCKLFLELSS
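Test system: RD-HGA16 (CHO) cells co-expressing Gα16 and hTAAR1; dosing: one-point dosing at 3 µM (nominal); timing: 17-24 h seeding, 75 min 37 °C dye, 30 min RT; signal: kinetic Fluo-8 calcium fluorescence; read-out basis: % activation relative to PEA EC100 response; controls: DMSO and PEA EC100; replicates: n 1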
GPR7 antag: blocks human GPR7 receptor signaling; P48145; GPR7-expressing cells, fluorescence antagonist assay; inhibition, % at 4.4 µM; 1.1% of 290,000 active; in the data active means inhibition above about 16%, passing the limit was not always enough;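 further: cells stimulated with the agonist NPW; 0% = agonist with vehicle and 100% = vehicle without agonist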
CHO parental Ca: counter-screen: ATP calcium response change in parental CHO cells; inhibition, % at 5.6 µM; 0.63% of 330,000 active; AID 463079; parental CHO-K1, ATP-induced calcium, Fluo-8 fluorescence;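 active means inhibition above that plate's mean sample inhibition plus 3 SD, cut at about 26% in these data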;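 further: 0% = ATP-challenged DMSO wells and 100% = DMSO wells without ATP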
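Test system: untransfected parental CHO cell line. Compound: one dose, 5.6 µM nominal. Detection: intracellular calcium via Fluo-8 no-wash fluorescent dye. Measure: % inhibition. Benchmarks: ATP-challenged DMSO wells low, unchallenged DMSO wells high.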
TAAR1 antagonist: antagonists of human TAAR1; Q96RJ0; CHO RD-HGA16 TAAR1, Fluo-8 calcium fluorescence, antagonist; inhibition, % at 3 µM; 1.5% of 360,000 active; AID 624466;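 active means inhibition above a per-plate cutoff, the mean inhibition of test compounds on that plate plus 3 SD, cut at about 49% in these data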;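 further: 0% = DMSO plus EC80 beta-PEA response and 100% = DMSO alone without agonist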
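test system = CHO RD-HGA16 cells bearing hTAAR1 | replication = singlicate | controls = DMSO-only wells and EC80 β-PEA-stimulated wells | reagent = EC80 β-phenethylamine stimulus | read-out basis = percent inhibition of PEA-evoked calcium signal, max/basal emission ratio | schedule = seeding 17-24 h prior, 75-min 37 °C, 30-min RT dye loading | signal = kinetic Fluo-8 calcium fluorescence measurement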
TAAR1 ag conf: confirmation of human TAAR1 agonists | shares compounds with TAAR1 agonist | CHO RD-HGA16 TAAR1, Fluo-8 calcium fluorescence; scaled: DMSO 0%, maximal phenethylamine 100% | activation, % at 3 µM | 82% of 2,400 active | AID 651783;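 active means activation above a cutoff set at the run's mean compound activation plus 3 SD, cut at about 39% in these data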
Ga16 ag counter: counter-screen for TAAR1 agonists: nonselective agonists in parental cells; activation, % at 3 µM; shares compounds with TAAR1 agonist; CHO-Ga16 parental, Fluo-8 calcium fluorescence; normalized to maximal ATP response, DMSO zero; 50% of 2,400 active;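 active means activation above the run cutoff, the mean activation over all tested wells plus 3 SD, cut at about 12% in these data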;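 further: 0% = DMSO wells and 100% = maximal ATP response on the peak over basal ratio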
TAAR1 desensitize: counter-screen for human TAAR1 agonists: agonists that desensitize TAAR1; 46% of 2,400 active; AID 651951; inhibition, % at 3 µM; CHO RD-HGA16 hTAAR1, Fluo-8 calcium, beta-PEA response inhibition; shares compounds with TAAR1 agonist;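 active means inhibition above the run cutoff, the mean inhibition of all test compounds plus 3 SD, cut at about 49% in these data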;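 further: beta-PEA stimulus applied at its EC80; loss of beta-PEA calcium signal after compound pretreatment read as receptor desensitization; 0% = DMSO with beta-PEA at EC80 and 100% = DMSO alone without agonist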
Ga16 antag count: nonselective Ga16 antagonist in TAAR1 agonist counter-screen | CHO-Ga16 ATP-induced calcium, Fluo-8 fluorescence | inhibition, % at 3 µM | shares compounds with TAAR1 agonist | 39% of 2,400 active | AID 651952;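 active means inhibition above the plate's mean compound inhibition plus 3 SD, computed per plate, cut at about 22% in these data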;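 further: 0% = EC80 ATP with DMSO and 100% = DMSO wells without ATP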
* = called active by the depositor; / = not tested or not shown.

SMILES	OX1R antag-1	OX1R antag-2	TAAR1 agonist	GPR7 antag	CHO parental Ca	TAAR1 antagonist	TAAR1 ag conf	Ga16 ag counter	TAAR1 desensitize	Ga16 antag count
O=C(NCCN1CCC2(CC1)C(=O)NCN2c1ccccc1)c1cccnc1Cl	/	/	0	/	/	-3	/	/	/	/
CC12CCC(=O)C=C1CC(O)C1C2CCC2(C)C1CCC2(C)O (stereo not drawn)	/	/	2	/	/	12	/	/	/	/
Nc1c(C(=O)NCCc2ccccc2)c2nc3ccccc3nc2n1CCN1CCOCC1	12	24	71*	2	19	74*	32	13*	47	43*
CCOc1ccc([N+](=O)[O-])cc1CNCCc1ccccc1	38	-27	52*	44*	-14	27	66*	2	51*	18
CCCCn1c(O)c(C(CC)=NCCc2ccccc2)c(=O)[nH]c1=O	7	-14	58*	-10	-10	70*	68*	7	43	23*
CCC(C)n1c(O)c(C=NCCc2ccccc2)c(=O)[nH]c1=S (stereo not drawn)	9	-50	69*	-20	-21	5	60*	1	14	8
O=C(COc1ccc(Cl)cc1)N1CCN(C/C=C/c2ccccc2)CC1	2	-12	6	-8	0	24	/	/	/	/
COc1ccc(CNCCc2ccc(Cl)cc2)c(OC)c1OC	11	-18	65*	12	-18	-25	76*	25*	39	9
c1ccc2c(c1)CC1CNCc3cccc(c31)S2 (stereo not drawn)	6	-13	73*	19	-2	6	93*	5	79*	-3
COc1cc(OC)c(OC)cc1CNCCc1ccc(OC)c(OC)c1	8	-16	4	-1	-7	-34	/	/	/	/
Clc1ccc(CCNCc2ccncc2)c(Cl)c1	-5	-15	74*	13	-12	52*	89*	5	71*	1
CCCCC(CC)CNCC(O)c1ccccc1 (stereo not drawn)	1	-26	53*	-2	-16	5	64*	5	28	4
CCOc1ccc(NC(=O)c2c(C)nn(Cc3ccccc3)c2Cl)cc1	2	-26	54*	3	-7	64*	79*	43*	76*	46*
c1cnc(N2CCNCC2)nc1	17	-8	23	-10	-6	-20	/	/	/	/
CN(CCc1ccccc1)Cc1ccccc1[N+](=O)[O-]	29	-7	5	-14	-5	-1	/	/	/	/
Oc1ccccc1CN(CCc1ccccc1)Cc1ccccc1	30	-53	49*	-11	-36	32	75*	16*	89*	14
CNC(C)Cc1ccc(OC)cc1 (stereo not drawn)	/	/	4	/	/	-17	/	/	/	/
O=C(NCCN1CCC2(CC1)C(=O)NCN2c1ccccc1)c1ccc(F)c(F)c1	/	/	110*	/	/	103*	102*	67*	104*	87*
CCOC(=O)c1c(-n2c(C)cc(C=C3C(=O)NC(=O)NC3=O)c2C)sc2c1CCCC2	15	-16	47*	-8	-19	35	53*	28*	44	38*
CC(Cc1ccccc1)NC(=O)/C=C/C(=O)O (stereo not drawn)	2	11	/	-4	4	/	/	2	/	2
Cc1cccc(N2C(=O)NC(=O)/C(=C\c3cc(C)n(-c4sc5c(c4C#N)CCCC5)c3C)C2=O)c1C	9	-15	5	0	-6	9	/	/	/	/
CN1C(=O)C(=CN2CCN(C(=O)c3ccco3)CC2)C(=O)N(C)C1=S	6	-1	53*	-9	8	-9	75*	6	21	-1
